# Published values collected from several papers.
# Each line is one published result; the experiments were not run side by side.
Structure (SMILES),tested on,test,system,conditions,measurement,value
Cc1cc(Nc2ncc(Cl)c(Nc3ccccc3S(=O)(=O)C(C)C)n2)c(OC(C)C)cc1C1CCNCC1,NCI-H3122,"cell growth or viability, MTT",,"2 µg/mL, 72 h",inhibition,90.7%
CN(C)[C@@H]1C(O)=C(C(N)=O)C(=O)[C@@]2(O)C(O)=C3C(=O)c4c(O)c(N)nc(Cl)c4C[C@H]3C[C@@H]12,Enterobacter cloacae,"microbial growth, broth dilution",ATCC13047,,MIC,1 µg/mL
C/C=C(\C)c1cc(OC(=O)c2c(O)c(C)c(O)c(Cl)c2/C(C)=C/C)c(C)c(O)c1C(=O)O,Enterococcus gallinarum,"microbial growth, broth dilution",GALLINARUM,,MIC,64 µg/mL
CN(C)c1ccc(O)c2c1C[C@H]1C[C@H]3[C@H](N(C)C)C(O)=C(C(N)=O)C(=O)[C@@]3(O)C(O)=C1C2=O,Enterobacter cloacae,"microbial growth, broth dilution",ATCC13047,,MIC,2 µg/mL
C[C@@H](Oc1cc(-c2cnn(C3CCNCC3)c2)cnc1N)c1c(Cl)ccc(F)c1Cl,NCI-H3122,"cell growth or viability, MTT",,"5 µg/mL, 72 h",inhibition,85.8%
O=C(O)c1cn(C2CC2)c2cc(N3CCNCC3)c(F)cc2c1=O,Serratia marcescens,microbial growth,DSM30121,,MIC,0.5 µg/mL
CC1(C)S[C@@H]2[C@H](NC(=O)[C@H](N)c3ccccc3)C(=O)N2[C@H]1C(=O)O,Enterococcus gallinarum,"microbial growth, broth dilution",GALLINARUM,,MIC,8 µg/mL
CN(C)[C@@H]1C(O)=C(C(N)=O)C(=O)[C@@]2(O)C(O)=C3C(=O)c4c(O)c(-c5ccccc5)nc(Cl)c4C[C@H]3C[C@@H]12.Cl,Enterobacter cloacae,"microbial growth, broth dilution",ATCC13047,,MIC,> 32 µg/mL
CC(C)Oc1c(NC(=O)c2ccc(NC(=O)[C@H](CC(N)=O)NC(=O)c3ccc(NC(=O)c4ccc(C#N)cn4)cc3)cc2)ccc(C(=O)Nc2ccc(C(=O)O)cc2)c1O,Serratia marcescens,microbial growth,DSM30121,,MIC,> 64 µg/mL
